Experimental data taken from ChEMBL document CHEMBL4665666, “Discovery and characterization of trypanocidal cysteine protease inhibitors from the 'malaria box'” (Eur J Med Chem, 2019).

Key:
Schistosoma mansoni [1] = experiment: Inhibition of recombinant Schistosoma mansoni SmCB1 expressed in Pichia pastoris at 5 uM using Z-FR-AMC as substrate preincubated for 10 mins followed by substrate addition and measured at 23 sec interval for 30 mins by fluorimetric analysis relative to control
Outline: (§1)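 SmCB1 (recombinant, 8 nM) in 0.1 M sodium acetate pH 5.5 with 0.01% Triton X-100 and 4 mM β-mercaptoethanol. Compound at 5 µM, either not pre-incubated or pre-incubated 10 min with enzyme. Z-FR-AMC 20 µM, fluorescence 340/440 nm every 23 s for 30 min. Inhibition is versus DMSO, with E-64 control; each condition in duplicate.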

Schistosoma mansoni [2] = experiment: Inhibition of recombinant Schistosoma mansoni SmCB1 expressed in Pichia pastoris at 5 uM using Z-FR-AMC as substrate and measured at 23 sec interval for 30 mins without preincubation by fluorimetric analysis relative to control; outline: as §1
[3] = molecular target: Rhodesain (Trypanosoma brucei rhodesiense) (UniProt Q95PM0); experiment: Inhibition of recombinant Trypanosoma brucei rhodesain expressed in Pichia pastoris at 20 uM using Z-FR-AMC as substrate and measured at 12 sec interval for 5 mins without preincubation by fluorimetric analysis relative to control
Outline: (§2)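 Run with no pre-incubation or with 10 min enzyme-compound pre-incubation. Fluorescence read at 340/440 nm. Concentration was set by solubility under assay conditions. Inhibition is against DMSO, with E-64 as positive control; triplicate.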

[4] = molecular target: Cruzipain (Trypanosoma cruzi) (UniProt P25779); experiment: Inhibition of recombinant Trypanosoma cruzi cruzain at 10 uM using Z-FR-AMC as substrate preincubated for 10 mins followed by substrate addition and measured at 12 sec interval for 5 mins by fluorimetric analysis relative to control; details: time 15.0 min
Outline: (§3)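 Recombinant rhodesain or cruzain (1 nM) in 0.1 M sodium acetate pH 5.5, 0.01% Triton X-100, 1 mM β-mercaptoethanol. Compound at a single concentration, either without or after 10 min enzyme pre-incubation. Z-FR-AMC 2.5 µM, read at 340/440 nm every 12 s for 5 min. Inhibition is relative to DMSO, with E-64 as positive control. Done in duplicate (primary screen) or triplicate.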

[5] = molecular target: Rhodesain (Trypanosoma brucei rhodesiense) (UniProt Q95PM0); experiment: Inhibition of recombinant Trypanosoma brucei rhodesain expressed in Pichia pastoris at 5 uM using Z-FR-AMC as substrate preincubated for 10 mins followed by substrate addition and measured at 12 sec interval for 5 mins by fluorimetric analysis relative to control; details: time 15.0 min
Outline: as §3, with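 “pre-incubation.” for “pre-incubation. Z-FR-AMC 2.5 µM, read at 340/440 nm every 12 s for 5 min.”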

[6] = system: Trypanosoma brucei brucei; experiment: Trypanocidal activity against Trypanosoma brucei brucei Squib 427 assessed as reduction in parasite viability; format: functional, organism-based
[7] = molecular target: Cruzipain (Trypanosoma cruzi) (UniProt P25779); experiment: Inhibition of recombinant Trypanosoma cruzi cruzain at 5 uM using Z-FR-AMC as substrate and measured at 12 sec interval for 5 mins without preincubation by fluorimetric analysis relative to control
Outline: as §3, with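 “pre-incubation.” for “pre-incubation. Z-FR-AMC 2.5 µM, read at 340/440 nm every 12 s for 5 min.”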

[8] = molecular target: Cruzipain (Trypanosoma cruzi) (UniProt P25779); experiment: Inhibition of recombinant Trypanosoma cruzi cruzain at 20 uM using Z-FR-AMC as substrate and measured at 12 sec interval for 5 mins without preincubation by fluorimetric analysis relative to control; outline: as §3
[9] = molecular target: Cruzipain (Trypanosoma cruzi) (UniProt P25779); experiment: Inhibition of recombinant Trypanosoma cruzi cruzain at 10 uM using Z-FR-AMC as substrate and measured at 12 sec interval for 5 mins without preincubation by fluorimetric analysis relative to control; outline: as §3
[10] = molecular target: Rhodesain (Trypanosoma brucei rhodesiense) (UniProt Q95PM0); experiment: Inhibition of recombinant Trypanosoma brucei rhodesain expressed in Pichia pastoris at 10 uM using Z-FR-AMC as substrate and measured at 12 sec interval for 5 mins without preincubation by fluorimetric analysis relative to control; outline: as §3
[11] = molecular target: Rhodesain (Trypanosoma brucei rhodesiense) (UniProt Q95PM0); experiment: Inhibition of recombinant Trypanosoma brucei rhodesain expressed in Pichia pastoris at 10 uM using Z-FR-AMC as substrate preincubated for 10 mins followed by substrate addition and measured at 12 sec interval for 5 mins by fluorimetric analysis relative to control; details: time 15.0 min; outline: as §3
[12] = molecular target: Cruzipain (Trypanosoma cruzi) (UniProt P25779); experiment: Inhibition of recombinant Trypanosoma cruzi cruzain at 5 uM using Z-FR-AMC as substrate preincubated for 10 mins followed by substrate addition and measured at 12 sec interval for 5 mins by fluorimetric analysis relative to control; details: time 15.0 min
Outline: as §3, with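 “pre-incubation.” for “pre-incubation. Z-FR-AMC 2.5 µM, read at 340/440 nm every 12 s for 5 min.”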

[13] = molecular target: Cruzipain (Trypanosoma cruzi) (UniProt P25779); experiment: Inhibition of recombinant Trypanosoma cruzi cruzain at 20 uM using Z-FR-AMC as substrate preincubated for 10 mins followed by substrate addition and measured at 12 sec interval for 5 mins by fluorimetric analysis relative to control; details: time 15.0 min; outline: as §3
[14] = molecular target: Rhodesain (Trypanosoma brucei rhodesiense) (UniProt Q95PM0); experiment: Inhibition of recombinant Trypanosoma brucei rhodesain expressed in Pichia pastoris at 5 uM using Z-FR-AMC as substrate and measured at 12 sec interval for 5 mins without preincubation by fluorimetric analysis relative to control
Outline: as §3, with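 “pre-incubation.” for “pre-incubation. Z-FR-AMC 2.5 µM, read at 340/440 nm every 12 s for 5 min.”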

[15] = molecular target: Rhodesain (Trypanosoma brucei rhodesiense) (UniProt Q95PM0); experiment: Inhibition of recombinant Trypanosoma brucei rhodesain expressed in Pichia pastoris at 20 uM using Z-FR-AMC as substrate preincubated for 10 mins followed by substrate addition and measured at 12 sec interval for 5 mins by fluorimetric analysis relative to control; details: time 15.0 min; outline: as §2
[16] = molecular target: Cruzipain (Trypanosoma cruzi) (UniProt P25779); experiment: Inhibition of recombinant Trypanosoma cruzi cruzain at 10 uM preincubated for 10 mins in presence of 0.1% Triton X-100 relative to control
Outline: (§4)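 To test detergent sensitivity, cruzain was pre-incubated 10 min at room temperature with compound with no Triton X-100, 0.01% or 0.1% Triton X-100. Cleavage of Z-FR-AMC was then followed at pH 5.5 in acetate buffer. Percent inhibition was compared across detergent levels.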

[17] = system: Trypanosoma brucei rhodesiense; experiment: Trypanocidal activity against Trypanosoma brucei rhodesiense STI B900 assessed as reduction in parasite viability; format: functional, organism-based
[18] = molecular target: Cruzipain (Trypanosoma cruzi) (UniProt P25779); experiment: Inhibition of recombinant Trypanosoma cruzi cruzain at 10 uM preincubated for 10 mins in absence of Triton X-100 relative to control; outline: as §4
[19] = molecular target: Cruzipain (Trypanosoma cruzi) (UniProt P25779); experiment: Inhibition of recombinant Trypanosoma cruzi cruzain at 10 uM preincubated with BSA for 5 mins followed by incubation with enzyme for 5 mins followed by substrate addition relative to control; details: time 10.0 min
Outline: (§5)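 For BSA sensitivity, compound was held 5 min with BSA (2 mg/mL in 0.001% Triton X-100), then 5 min with 1 nM cruzain, before substrate was added and activity monitored. Parallel runs omitted BSA under otherwise identical conditions.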

Trypanosoma cruzi = experiment: Trypanocidal activity against Trypanosoma cruzi Tulahuen C4 assessed as reduction in parasite viability; format: functional, organism-based
[20] = molecular target: Cruzipain (Trypanosoma cruzi) (UniProt P25779); experiment: Inhibition of recombinant Trypanosoma cruzi cruzain at 10 uM preincubated for 10 mins in presence of 0.01% Triton X-100 relative to control; outline: as §4
[21] = molecular target: Cruzipain (Trypanosoma cruzi) (UniProt P25779); experiment: Inhibition of recombinant Trypanosoma cruzi cruzain at 10 uM preincubated with enzyme for 5 mins followed by substrate addition in absence of BSA relative to control; outline: as §5

Chain of Cruzipain (Trypanosoma cruzi) (P25779 123-467 limits assumed): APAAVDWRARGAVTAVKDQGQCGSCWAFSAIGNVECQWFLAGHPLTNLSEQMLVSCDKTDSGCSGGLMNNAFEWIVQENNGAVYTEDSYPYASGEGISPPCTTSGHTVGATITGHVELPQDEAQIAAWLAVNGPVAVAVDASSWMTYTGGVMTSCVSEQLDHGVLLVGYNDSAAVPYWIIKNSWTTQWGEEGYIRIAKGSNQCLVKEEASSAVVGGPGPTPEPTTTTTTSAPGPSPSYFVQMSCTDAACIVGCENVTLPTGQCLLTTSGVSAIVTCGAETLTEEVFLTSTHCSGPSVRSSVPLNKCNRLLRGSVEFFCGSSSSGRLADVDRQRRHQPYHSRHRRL
Chain of Rhodesain (Trypanosoma brucei rhodesiense) (Q95PM0 1-450): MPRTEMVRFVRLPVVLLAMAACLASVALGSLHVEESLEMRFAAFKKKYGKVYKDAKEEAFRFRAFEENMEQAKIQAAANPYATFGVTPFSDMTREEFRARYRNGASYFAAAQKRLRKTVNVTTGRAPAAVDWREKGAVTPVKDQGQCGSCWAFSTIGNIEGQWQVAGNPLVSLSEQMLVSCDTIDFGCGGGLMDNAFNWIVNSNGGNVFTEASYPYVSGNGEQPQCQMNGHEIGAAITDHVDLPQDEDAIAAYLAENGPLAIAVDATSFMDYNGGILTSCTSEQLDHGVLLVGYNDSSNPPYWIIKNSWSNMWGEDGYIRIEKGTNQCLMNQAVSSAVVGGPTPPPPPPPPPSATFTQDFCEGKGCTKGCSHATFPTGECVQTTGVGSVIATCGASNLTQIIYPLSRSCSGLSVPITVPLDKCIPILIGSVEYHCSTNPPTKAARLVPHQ

inhibition (Schistosoma mansoni [1]) | inhibition (Schistosoma mansoni [2]) | SMILES | inhibition [4] | inhibition [5] | inhibition [7] | inhibition [9] | inhibition [10] | inhibition [11] | inhibition [12] | inhibition [14] | also measured
0.3% | 36.8% | O=C1C2=C(Nc3ccccc3SC2c2ccccc2)c2ccccc21 (centres undefined) | – | – | – | – | – | – | – | – | –
50% | 48.3% | COc1ccc(Br)cc1C1Nc2ccc3ccccc3c2C2=C1C(=O)CC(c1ccccc1)C2 (centres undefined) | – | 72.7% | 7% | – | – | – | 37.3% | 27.6% | –
48% | 4.1% | CC(C)(C)c1ccc(O)c(CNC2CCCCC2)c1 | – | – | – | – | – | – | – | – | –
73% | 9% | Cc1ccc(CN2CCC(C(=O)Nc3ccc(-c4cc5ccccc5[nH]4)cc3)CC2)o1 | – | – | – | – | – | – | – | – | –
47.3% | 0% | Cc1cc(NC(=O)c2cccc(C(F)(F)F)c2)n(-c2nc(-c3ccc4c(c3)OCO4)cs2)n1 | – | 69.4% | 18.4% | – | – | – | 42% | 41% | –

More lines, now with the values behind:

SMILES | inhibition (Schistosoma mansoni [1]) | inhibition (Schistosoma mansoni [2]) | inhibition [4] | inhibition [5] | inhibition [7] | inhibition [9] | inhibition [10] | inhibition [11] | inhibition [12] | inhibition [14] | also measured
Cc1cc(NC(=O)C2c3ccccc3C(=O)N(CC(C)C)C2c2cccs2)no1 (centres undefined) | 0% | 44.9% | – | – | – | – | – | – | – | – | –
CCOc1ccc(/C=C/c2nc(=O)c3ccccc3o2)cc1 | – | – | 3% | 67% | 30.1% | 10% | 8% | 0% | 88.6% | 32.7% | inhibition [3]: 14%; IC50 [6]: 32 µM; inhibition [8]: 15%; inhibition [13]: 10%; inhibition [15]: 0%
CCOC(=O)c1c(C)n(-c2ccccc2)c2ccc(OC(=O)c3cc(OC)c(OC)c(OC)c3)cc12 | – | – | 19% | 74.4% | 36.8% | 10% | 4% | 14% | 51.7% | 38.5% | –
c1ccc(-c2ccc(-c3nc4ccccc4[nH]3)cc2)cc1 | – | – | 38% | 52.9% | 77% | 33% | 14% | 52% | 87.1% | 42.2% | inhibition [16]: 7.3%; IC50 [17]: 32 µM; inhibition [18]: 100%; IC50 [6]: 32 µM; inhibition [19]: 29%; IC50 (Trypanosoma cruzi): 32 µM; inhibition [20]: 38.4%; inhibition [21]: 41.3%
COc1ccc(-c2cc3c(nn2)-c2ccccc2C3=O)cc1 | 38.5% | 13.6% | – | – | – | – | – | – | – | – | –
